{"data": "Results pooled from the literature", "organism": "Hepatitis C virus", "effect on": "viral replication", "mode": "inhibitor", "setting": "replicon", "note": "Compare with care: the assays were run in different laboratories."}
{"SMILES": "O=C1N[C@H]2[C@H](CS[C@H]2CCCCC(=O)N2CCC[C@@H]2C(=O)Nc2ccc(/C=C/c3ccc(NC(=O)[C@H]4CCCN4C(=O)Cc4ccccc4)cc3)cc2)N1", "test system": "GETYPE1B", "EC50 [nM]": "> 10000"}
{"SMILES": "COc1nc(N)nc2c1ncn2[C@@H]1O[C@H](COP(=O)(N[C@@H](C)C(=O)OCC(C)(C)C)Oc2cccc3ccccc23)[C@@H](O)[C@@]1(C)O (some centres unmarked)", "test system": "GETYPE2A", "setting": "96 h", "EC50 [nM]": 7.3}
{"SMILES": "COC(=O)N[C@H](C(=O)N1CCC[C@H]1c1ncc(-c2ccc(-c3ccc(-c4cnc([C@@H]5CCCN5C(=O)[C@@H](NC(=O)OC)C(C)C)[nH]4)cc3)cc2)[nH]1)C(C)C", "test system": "GETYPE1B", "EC50 [nM]": 0.009}
{"SMILES": "O=C1O[C@H]2[C@@H]3OC(=O)c4cc(O)c(O)c(O)c4-c4c(O)c(O)c5oc(=O)c6c(c(O)c(O)c7oc(=O)c4c5c76)-c4c(cc(O)c(O)c4O)C(=O)OC[C@H]3OC(O)[C@@H]2OC(=O)c2cc(O)c(O)c(O)c2-c2c1cc(O)c(O)c2O (mixture of isomers)", "test system": "Huh-7, GETYPE2A", "setting": "48 h", "EC50 [nM]": "~100000"}
{"SMILES": "CCN1CCN(C2c3ccccc3-c3ccc(Br)cc32)CC1 (centres unmarked)", "test system": "Huh-7.5.1, GETYPE2A", "setting": "48 h", "EC50 [nM]": "> 1000"}
{"SMILES": "C=C1/C(=C\\C=C2/CCC[C@]3(C)[C@@H]([C@H](C)CCCC(C)(C)O)CC[C@@H]23)C[C@@H](O)C[C@@H]1O", "assay": "luciferase", "test system": "BM4-5, GETYPE1B", "setting": "5 days", "EC50 [nM]": 1100}
{"SMILES": "CN1CCN([C@@H](c2ccccc2)c2ccc(Cl)cc2)CC1", "test system": "Huh-7.5.1, GETYPE2A", "setting": "48 h", "EC50 [nM]": 24}
{"SMILES": "C=C1CC[C@H](O)C/C1=C/C=C1\\CCC[C@]2(C)[C@@H]([C@H](C)/C=C/[C@H](C)C(C)C)CC[C@@H]12", "assay": "luciferase", "test system": "BM4-5, GETYPE1B", "setting": "5 days", "EC50 [nM]": 14200}
